The list is not random: actives were taken first. Their share in the collection is about 1.8%.
M4 antag: antagonists of human muscarinic M4 receptor (CHRM4) | inhibition, % at 3 µM | CHO-hM4 cells, ACh EC80, Fluo-8 calcium fluorescence | hit rate 0.73% among 360,000;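 active = inhibition above its plate's cutoff, the mean inhibition of sample wells plus 3 SD, cut at about 27% in these data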;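 note: 0% = acetylcholine EC80 with DMSO and 100% = DMSO without agonist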
Target sequence (P08173 whole entry, looked up): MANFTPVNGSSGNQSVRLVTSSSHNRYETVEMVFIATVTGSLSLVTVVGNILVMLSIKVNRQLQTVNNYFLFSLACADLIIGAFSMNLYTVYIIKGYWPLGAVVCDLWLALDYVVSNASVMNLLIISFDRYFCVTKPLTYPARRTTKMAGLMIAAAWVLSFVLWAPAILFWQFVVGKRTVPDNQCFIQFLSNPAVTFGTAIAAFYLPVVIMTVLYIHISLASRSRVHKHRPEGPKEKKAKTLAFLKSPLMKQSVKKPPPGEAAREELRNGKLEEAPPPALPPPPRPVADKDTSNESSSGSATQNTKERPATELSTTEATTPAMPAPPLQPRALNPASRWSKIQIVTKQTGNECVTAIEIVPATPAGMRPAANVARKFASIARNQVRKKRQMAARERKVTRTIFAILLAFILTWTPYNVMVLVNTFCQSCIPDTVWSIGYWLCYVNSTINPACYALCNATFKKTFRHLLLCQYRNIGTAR
CHRM4 PAM: CHRM4 positive allosteric modulation; P08173; CHO-K1 hM4/Gqi5, Fluo-8 calcium fluorescence, ACh EC20; 0% = ACh EC20, 100% = maximal ACh; activation, % at 3 µM; hit rate 0.4% among 360,000;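 active = activation above its plate's cutoff, the mean activation of sample wells plus 3 SD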
M4 ag: agonists of human muscarinic M4 receptor (CHRM4) | P08173 | activation, % at 3 µM | hit rate 0.14% among 360,000 | CHO-K1 hM4/Gqi5, Fluo-8 calcium fluorescence; vehicle 0%, full acetylcholine response 100%;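 active = activation above the run mean over all test wells plus 3 SD, cut at about 32% in these data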;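 note: peak over basal fluorescence ratio per well then scaled between controls; 0% = DMSO wells and 100% = acetylcholine at EC100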
CHRM5 agonist: agonists of human muscarinic M5 receptor (CHRM5) | hit rate 0.19% among 360,000 | activation, % at 3 µM | CHO-K1 hM5 cells, Fluo-8 calcium fluorescence; 0% DMSO wells, 100% maximal acetylcholine response;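 active = activation above the run's mean over test compounds plus 3 SD, cut at about 23% in these data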;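 note: signal is peak over basal fluorescence ratio across the kinetic read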
CHRM5 PAM: positive allosteric modulators of human muscarinic M5 receptor; P08912; CHO-K1 hM5, Fluo-8 calcium, ACh EC20 PAM; 0% = ACh EC20, 100% = ACh EC100; activation, % at 3 µM; hit rate 0.3% among 360,000;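 active = activation above the run cutoff, the mean activation of all test compounds plus 3 SD, cut at about 18% in these data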
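system = human M5 receptor in CHO-K1 cells | reagent = EC20 acetylcholine as agonist stimulus | compound dosing = single-point, 3 µM nominal | incubation = Fluo-8 loading 80 min at 37 °C plus 30 min room temperature | detection = Fluo-8 calcium dye fluorescence, kinetic read | benchmarks = low control EC20 acetylcholine (0%), high control EC100 acetylcholine (100%)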
M5 antag: blocks acetylcholine activation of human M5 receptor | P08912 | CHO-hM5 cells, Fluo-8 calcium fluorescence, ACh EC80 | inhibition, % at 3 µM | hit rate 0.59% among 360,000;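 active = inhibition above a per-plate cutoff, the mean of that plate's test compounds plus 3 SD, cut at about 27% in these data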;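 note: 0% = acetylcholine EC80 with DMSO and 100% = DMSO without agonist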
The depositor's hits bear a star.

For CCN(CC)S(=O)(=O)c1ccc(O)c(C(=O)OCC(=O)NC23CC4CC(CC(C4)C2)C3)c1 the results were M4 antag -2, CHRM4 PAM -5, M4 ag 12, CHRM5 agonist 9, CHRM5 PAM -20 and M5 antag 18.
`CN(C)CCC(=O)N1c2ccccc2Sc2ccc(C(F)(F)F)cc21` gave M4 antag 99*, CHRM4 PAM -17, M4 ag 1, CHRM5 agonist -23, CHRM5 PAM -32 and M5 antag 100*.
For N#Cc1ccc(NC(=O)Nc2cccc(C#N)c2)cc1 the results were M4 antag 8, CHRM4 PAM -12, M4 ag 26, CHRM5 agonist 12, CHRM5 PAM -17 and M5 antag 32*.
For O=C(CCCn1ncn2c(cc3occc32)c1=O)NCc1cccc(Cl)c1 the results were M4 antag -13, CHRM4 PAM 20*, M4 ag 3, CHRM5 agonist -3, CHRM5 PAM 2 and M5 antag 3.
For O=C(NCc1ccco1)c1cc(C(=O)C2CC2)c[nH]1 the results were M4 antag 2, CHRM4 PAM -4, M4 ag 0, CHRM5 agonist 1, CHRM5 PAM 3 and M5 antag 2.
NC(=O)COC(=O)[C@H](Cc1c[nH]c2ccccc12)NC(=O)c1ccc(F)cc1 was read as M4 antag 5, CHRM4 PAM 1, M4 ag 1, CHRM5 agonist -1, CHRM5 PAM 1 and M5 antag 4.
For Cc1ccc(O)c(C(=O)c2cc(C#N)c(=O)n(-c3nccs3)c2)c1 the results were M4 antag 26, CHRM4 PAM -18, M4 ag 57*, CHRM5 agonist 34*, CHRM5 PAM -17 and M5 antag 32*.
COc1ccc(-c2cn(-c3ccc(C)cc3)c(=O)n2CC(=O)Nc2cccc(F)c2)cc1 was read as M4 antag -20, CHRM4 PAM -1, M4 ag 2, CHRM5 agonist -8, CHRM5 PAM 26* and M5 antag -4.
Screening Cc1ccc(C(c2sc3nc(C)nn3c2O)N2CC(C)OC(C)C2)cc1 (centres undefined) returned M4 antag 3, CHRM4 PAM -1, M4 ag 0, CHRM5 agonist -7, CHRM5 PAM 4 and M5 antag -4.
Screening COCCN(C(=O)CSc1nnc(-c2cccc(F)c2)n1N)c1c(N)n(Cc2ccccc2)c(=O)[nH]c1=O returned M4 antag -10, CHRM4 PAM 8, M4 ag 0, CHRM5 agonist 1, CHRM5 PAM -4 and M5 antag 0.
For COc1ccc(Cn2cc(F)c(=O)n(C)c2=O)cc1[N+](=O)[O-] the results were M4 antag -7, CHRM4 PAM 0, M4 ag 1, CHRM5 agonist 3, CHRM5 PAM 18* and M5 antag -9.
For O=C(COC(=O)C1CC1)Nc1c(Cl)cccc1C(F)(F)F the results were M4 antag 3, CHRM4 PAM 3, M4 ag 1, CHRM5 agonist 1, CHRM5 PAM 3 and M5 antag -2.
`Cc1cccnc1NC(=O)CN1C(=O)COc2ccc(Cl)cc21` gave M4 antag -8, CHRM4 PAM 2, M4 ag 3, CHRM5 agonist 2, CHRM5 PAM 2 and M5 antag -2.
For COC(=O)C1=C(CSc2nc3ccccc3s2)NC(=O)NC1c1ccc(F)cc1 (centres undefined) the results were M4 antag 3, CHRM4 PAM 1, M4 ag 2, CHRM5 agonist -6, CHRM5 PAM -9 and M5 antag 17.
`O=C(O)/C=C/C(=O)NCc1ccccc1` gave M4 antag 6, CHRM4 PAM 6, M4 ag 0, CHRM5 agonist -1, CHRM5 PAM 0 and M5 antag -2.
`Cc1cccc(N2C(S)=C(C#N)C(=O)NC23CCCCC3)c1` gave M4 antag -13, CHRM4 PAM 10, M4 ag 1, CHRM5 agonist 0, CHRM5 PAM 3 and M5 antag -7.
`COc1ccc(S(=O)(=O)NCC(c2ccc(F)cc2)N2CCN(C)CC2)cc1` (centres undefined) gave M4 antag -13, CHRM4 PAM 0, M4 ag 1, CHRM5 agonist -10, CHRM5 PAM -1 and M5 antag 6.
Screening Cn1c(=O)c2[nH]c(C3CC=CCC3)nc2n(C)c1=O (centres undefined) returned M4 antag -5, CHRM4 PAM -1, M4 ag 1, CHRM5 agonist 3, CHRM5 PAM 5 and M5 antag 7.
For Nn1c(SCc2cccc(Br)c2)nnc1-c1cccnc1 the results were M4 antag -11, CHRM4 PAM 11, M4 ag 1, CHRM5 agonist -6, CHRM5 PAM 19* and M5 antag -10.
`Cc1ccc(CNC(=O)c2cccc3c2C(=O)c2ccc(N4CCCCC4)cc2S3(=O)=O)cc1` gave M4 antag 14, CHRM4 PAM -17, M4 ag 99*, CHRM5 agonist 61*, CHRM5 PAM -36 and M5 antag 32*.
Screening COc1ccccc1Cn1c(C)c(C(=O)NCc2ccc(C#N)cc2)sc1=O returned M4 antag 20, CHRM4 PAM -18, M4 ag 37*, CHRM5 agonist 28*, CHRM5 PAM -13 and M5 antag 11.
For OC[C@@H]1CN(Cc2ccccc2)C[C@H](n2cnc3c(NCc4ccncc4)ncnc32)O1 the results were M4 antag -5, CHRM4 PAM 20*, M4 ag 5, CHRM5 agonist 0, CHRM5 PAM 0 and M5 antag 2.
Screening CCCCOc1ccc(Br)cc1CSC(=N)N returned M4 antag 26*, CHRM4 PAM -10, M4 ag 10, CHRM5 agonist 1, CHRM5 PAM -18 and M5 antag 40*.
`O=C(COC(=O)c1nc(Cl)ccc1Cl)Nc1ccc(Cl)cc1` gave M4 antag -9, CHRM4 PAM 22*, M4 ag 4, CHRM5 agonist -8, CHRM5 PAM -3 and M5 antag 3.
CCC(OC(=O)c1ccco1)C(=O)NCc1ccc2c(c1)OCO2 (centres undefined) was read as M4 antag -26, CHRM4 PAM 19*, M4 ag 2, CHRM5 agonist -1, CHRM5 PAM -2 and M5 antag 3.
`CNCCC=C1c2ccccc2CCc2ccccc21` gave M4 antag 67*, CHRM4 PAM -17, M4 ag 7, CHRM5 agonist 0, CHRM5 PAM -19 and M5 antag 93*.

Screening data as filed in PubChem BioAssay.
